This is a sample that favours compounds with a hit; in the whole collection about 1.3% have one here.
Fam108B counter: counter-screen for RBBP9 inhibitors: inhibitors of mouse Fam108B; recombinant Fam108B, FP-Rh probe fluorescence polarization; inhibition, % at 9.51 µM; 300,000 tested, 0.33% active;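 active means inhibition above the screen mean inhibition plus 3 SD, computed separately per campaign, cut at about 18% in these data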;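 further: inhibitors lower polarization as less probe binds the enzyme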
RBBP9 inh: inhibitors of human serine hydrolase RBBP9 | O75884 | recombinant RBBP9, FP-Rh probe fluorescence polarization | inhibition, % at 7.94 µM | 220,000 tested, 0.2% active;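 active means inhibition above the campaign mean of all tested compounds plus 3 SD, cut at about 14% in these data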;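 further: plate controls were DMSO wells with RBBP9 for no effect and wells lacking RBBP9 protein for full effect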
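Test system – recombinant human RBBP9 · Input – RBBP9 2.5 µM in dispensing solution, pre-mixing · Medium – Tris buffer pH 8.0, NaCl, Pluronic · Schedule – preincubation 30 min plus labeling 45 min at 25 °C · Measured by – fluorescence polarization · Measure – % inhibition · Controls – DMSO and no-protein wells · Replicates – one well per compound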
PAD4 inh: PAD4 (human) enzyme inhibition; Q9UM07; recombinant PAD4, RCA probe fluorescence polarization; inhibition, % at 6.36 µM; 330,000 tested, 0.41% active; AID 485272;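 active means percent inhibition above a cutoff equal to the mean of all tested compounds plus 3 SD, cut at about 15% in these data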;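 further: 0% = PAD4 with RCA probe and DMSO and 100% = probe without PAD4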
Target sequence (Q9UM07 whole entry, looked up): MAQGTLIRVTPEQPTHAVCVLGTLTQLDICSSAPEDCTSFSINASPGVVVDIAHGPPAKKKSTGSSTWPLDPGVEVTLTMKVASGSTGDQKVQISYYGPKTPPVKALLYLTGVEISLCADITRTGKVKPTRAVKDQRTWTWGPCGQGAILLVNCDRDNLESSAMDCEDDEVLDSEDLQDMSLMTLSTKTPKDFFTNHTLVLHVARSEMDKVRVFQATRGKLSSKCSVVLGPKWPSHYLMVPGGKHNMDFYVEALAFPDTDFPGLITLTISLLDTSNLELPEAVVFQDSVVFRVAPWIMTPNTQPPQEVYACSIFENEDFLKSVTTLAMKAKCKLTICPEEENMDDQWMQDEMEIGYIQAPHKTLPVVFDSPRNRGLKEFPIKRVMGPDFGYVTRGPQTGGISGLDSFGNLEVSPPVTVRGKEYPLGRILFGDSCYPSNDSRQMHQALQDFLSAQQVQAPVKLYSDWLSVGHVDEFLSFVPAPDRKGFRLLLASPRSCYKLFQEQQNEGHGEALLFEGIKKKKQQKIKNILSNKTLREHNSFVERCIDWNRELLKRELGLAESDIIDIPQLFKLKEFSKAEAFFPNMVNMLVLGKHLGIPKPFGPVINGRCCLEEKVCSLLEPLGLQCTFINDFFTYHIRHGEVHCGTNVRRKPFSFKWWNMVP
LYPLA1 inh: blocks human lysophospholipase 1, a PME1 counter-screen; inhibition, % at 5.9 µM; O75608; 320,000 tested, 0.16% active; recombinant LYPLA1, FP-Rh probe fluorescence polarization;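 active means inhibition above the mean of all tested compounds plus 3 SD, set per campaign, cut at about 14% in these data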;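 further: inhibitors block serine hydrolase probe labeling of LYPLA1 so polarization falls; 0% = enzyme with DMSO and 100% = wells lacking LYPLA1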
LYPLA2 counter: LYPLA2 (human) inhibition in PME1 counter-screen. O95372. recombinant LYPLA2, FP-Rh probe fluorescence polarization. inhibition, % at 5.9 µM. 320,000 tested, 0.38% active. AID 2177;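 active means inhibition above the screen-wide mean plus 3 SD, limit set per campaign, cut at about 26% in these data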;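 further: 0% = LYPLA2 with DMSO and 100% = wells lacking LYPLA2 enzyme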
PME-1 primary: blocks human protein phosphatase methylesterase 1; inhibition, % at 5.9 µM; 320,000 tested, 0.53% active; recombinant PME-1, FP-Rh probe fluorescence polarization; Q9Y570; AID 2130;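 active means inhibition above the campaign mean of all compounds plus 3 SD, cut at about 26% in these data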;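 further: competitive labeling of PME-1 active site by serine hydrolase directed probe; 0% = PME-1 with DMSO and 100% = wells lacking PME-1 enzyme; inhibitors block probe labeling so polarization falls and inhibition rises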
Fam108b inh conf: Fam108b (mouse) hydrolase inhibition, confirmation assay. shares compounds with Fam108B counter. recombinant Fam108b, FP-Rh probe fluorescence polarization. inhibition, % at 9.51 µM. AID 1978. 930 tested, 44% active;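 active means inhibition above a limit from the primary screen, the mean over all compounds plus 3 SD, cut at about 19% in these data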;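 further: 0% = median of active Fam108b wells and 100% = catalytically dead S170A mutant; inhibitors free the probe so polarization falls as inhibition rises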
Fam108b inh: inhibits mouse Fam108b in gel-based ABPP | shares compounds with Fam108B counter | recombinant Fam108b, fluorophosphonate probe | inhibition, % at 20 µM | 260 tested, 44% active; in the data active means inhibition above about 40%
LYPLA2 confirm: LYPLA2 (human) inhibition, confirmation counter-screen; inhibition, % at 5.9 µM; recombinant LYPLA2, FP-Rh probe fluorescence polarization; AID 2232; 1,100 tested, 72% active; shares compounds with LYPLA2 counter;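 active means mean inhibition across replicates above the hit cutoff set in the primary screen, cut at about 26% in these data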;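 further: blocked labeling of the enzyme by serine hydrolase FP-Rh probe lowers polarization; 0% = enzyme with DMSO and 100% = wells lacking LYPLA2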
PAD4 FP conf: confirmation of human PAD4 inhibitors; shares compounds with PAD4 inh; recombinant PAD4, RCA probe fluorescence polarization; inhibition, % at 6.36 µM; 1,200 tested, 28% active; AID 488796;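 active means mean inhibition across replicates above the hit cutoff set by the earlier primary screen, cut at about 15% in these data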;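 further: inhibitors block active-site labeling by the probe so polarization falls; 0% = PAD4 with probe and DMSO and 100% = probe without PAD4 enzyme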
An asterisk follows results filed as active; nt = not tested or not shown.

SMILES	Fam108B counter	RBBP9 inh	PAD4 inh	LYPLA1 inh	LYPLA2 counter	PME-1 primary	Fam108b inh conf	Fam108b inh	others
Cc1ccc(C)c(OCc2cc(C(=O)N3C[C@H]4C[C@@H](C3)c3cccc(=O)n3C4)no2)c1	-5.6	nt	1.2	-3.0	3.7	0.5	nt	nt
CC(=NCCN1CCOCC1)c1c(O)n(Cc2ccccc2)c(=O)[nH]c1=O	-2.2	-6.7	-0.5	-2.3	-1.7	5.3	nt	nt
COc1cc2c(cc1OC)-c1c(OC)c(OC)cc3c1C(C2)N(C)CC3 (stereo not drawn)	0.3	-1.9	47.2*	0.4	1.7	1.9	nt	nt	PAD4 FP conf=26.0*
COc1ccccc1/C=N/N=C(/N)N[N+](=O)[O-]	2.4	-9.2	15.6*	-1.3	2.1	-3.9	nt	nt	PAD4 FP conf=5.4
COc1c(C)cc(C(=O)C2CCCN(Cc3cccc(C)n3)C2)cc1C (stereo not drawn)	-0.6	-6.5	3.1	-0.3	1.5	-6.5	nt	nt
Cc1ccccc1-n1c(O)c(C(c2ccncc2)c2c(O)n(-c3ccccc3C)c(=O)[nH]c2=O)c(=O)[nH]c1=O	2.4	-5.5	-1.7	-1.8	2.4	7.9	nt	nt
CCCNC(=O)N1[C@H]2CC[C@@H]1C(C(=O)OC)=C(c1ccc3ccccc3c1)C2	nt	nt	-5.5	2.3	0.3	-5.1	nt	nt
O=C(O)c1cccc2c1NC(C(=O)O)C1CC(Sc3ccccc3[N+](=O)[O-])C(Cl)C21 (stereo not drawn)	74.8*	5.8	4.0	12.0	29.0*	17.6	53.6*	0.0	LYPLA2 confirm=11.6
CN(C)c1ccc(/C=C/C=C/c2sc3ccccc3[n+]2C)cc1	-14.7	-44.7	-6.7	-22.8	-42.7	-39.7	nt	nt
NC(Cc1cc(O)c(O)cc1O)C(=O)O (stereo not drawn)	79.5*	nt	-20.0	-24.5	2.9	38.2*	100.9*	50.0*
CCOc1ccc(-n2c(O)c(C=Nc3ccc(N(CC)CC)cc3)c(=O)[nH]c2=O)cc1	1.4	-0.8	-11.5	-2.2	3.4	-4.2	nt	nt
O=C(N/N=C/c1c(O)n(Cc2ccccc2)c(=O)[nH]c1=O)c1ccccc1O	20.6*	1.1	-6.5	-5.0	1.1	0.8	42.0*	0.0
COC(=O)c1nc(-c2ccc3c(n2)C(=O)C(N)=C(OC)C3=O)c(N)c(-c2ccc(OC)c(OC)c2O)c1C	48.8*	-2.9	-8.9	2.1	-1.6	65.9*	62.7*	0.0
CCOc1cccc(OCC)c2c(C)[n+](CC3CCCO3)c(C)c1-2 (stereo not drawn)	4.6	-6.0	14.8*	3.3	-1.6	4.8	nt	nt	PAD4 FP conf=-5.7
CCCCn1c(N)c(C(=O)NCc2cccs2)c2nc3ccccc3nc21	-1.4	-10.8	2.2	-2.9	1.2	7.9	nt	nt
C=Cn1ccnc1P(O)(=S)c1nc(C)c(CCOC(C)=O)s1 (stereo not drawn)	-2.5	5.8	-5.7	5.6	3.7	4.7	nt	nt
COc1cc(C(c2c(C)[nH]n(-c3ccccc3)c2=O)c2c(C)[nH]n(-c3ccccc3)c2=O)cc(OC)c1OC	-0.8	-1.9	69.5*	2.7	6.0	5.6	nt	nt	PAD4 FP conf=3.5
CC1C2Cc3ccc(O)cc3[C@]1(C)CCN2CCc1ccccc1 (stereo partly drawn)	nt	nt	-3.5	nt	nt	nt	nt	nt
CCCCn1c(NC(=O)c2ccco2)c(C(=O)OCC)c2nc3ccccc3nc21	48.9*	-4.2	55.0*	6.9	13.0	19.1	49.0*	35.0	PAD4 FP conf=13.7
